Tests used:
ABHD16A [1] = target: T1, ABHD16A (Homo sapiens, UniProt O95870); assay: ABPP-SILAC of serine hydrolase activities in COLO205 cells treated in situ; format: cell-based; conditions: 1 μM, 4 h, 37 °C
T1 sequence (O95870 1-558): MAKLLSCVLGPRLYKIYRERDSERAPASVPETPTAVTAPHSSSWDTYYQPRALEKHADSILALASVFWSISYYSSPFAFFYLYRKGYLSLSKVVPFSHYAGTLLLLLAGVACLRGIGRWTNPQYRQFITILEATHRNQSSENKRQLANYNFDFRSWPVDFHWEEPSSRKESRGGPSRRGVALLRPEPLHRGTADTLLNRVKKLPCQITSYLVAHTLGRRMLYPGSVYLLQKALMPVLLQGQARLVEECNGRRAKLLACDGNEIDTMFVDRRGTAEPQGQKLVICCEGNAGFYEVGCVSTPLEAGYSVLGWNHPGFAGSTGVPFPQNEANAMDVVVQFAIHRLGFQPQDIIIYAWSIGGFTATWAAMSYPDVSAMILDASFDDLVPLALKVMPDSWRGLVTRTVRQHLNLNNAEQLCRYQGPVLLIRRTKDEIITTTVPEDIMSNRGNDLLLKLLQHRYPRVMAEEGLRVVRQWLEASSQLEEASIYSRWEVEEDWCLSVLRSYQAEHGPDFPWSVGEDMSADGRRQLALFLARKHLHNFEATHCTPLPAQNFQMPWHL

[2] = test system: PS lipase activity of mouse peritoneal macrophages; assay: PS lipase activity of membrane proteomes of peritoneal macrophages; format: biochemical; conditions: vehicle- and LPS-stimulated macrophages; 1 µM, 30 min, 37 °C
Summary of the method: (§1)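 Membrane proteome (20 μg) incubated with 100 μM lipid substrate in PBS (100 μL), shaking, […] for 30 min. Quenched with 2:1 CHCl3:MeOH and internal standard, then extracted twice. Product quantified by LC-QTOF-MS, ESI negative mode, as peak area relative to internal standard. Non-enzymatic rate from heat-denatured proteome (95 °C, 15 min) subtracted.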

[3] = test system: thioglycollate-elicited mouse peritoneal macrophages; assay: secreted cytokines of thioglycollate-elicited peritoneal macrophages; format: cell-based; conditions: 4 h
Summary of the method: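 Peritoneal macrophages elicited by thioglycollate from wild-type, ABHD12−/− or ABHD16A−/− mice. 2 x 10^6 cells allowed to adhere 2 h, then washed. Test compound (1 μM) or DMSO applied for 4 h in serum-free, phenol red-free RPMI, then LPS (5 μg/mL, 7 h, in PBS). Cytokines measured in 0.5 mL harvested medium by mouse single-analyte ELISA.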

ABHD16A [4] = target: T1, ABHD16A; assay: PS substrate; format: biochemical; conditions: 95% interval for the reported IC50 value, human ABHD16A PS lipase activity
mouse ABHD16A = target: T2, mouse ABHD16A (Mus musculus, UniProt Q9Z1Q2); assay: competitive gel-based ABPP, mouse ABHD16A-transfected HEK293T proteome; format: binding
T2 sequence (Q9Z1Q2 1-558): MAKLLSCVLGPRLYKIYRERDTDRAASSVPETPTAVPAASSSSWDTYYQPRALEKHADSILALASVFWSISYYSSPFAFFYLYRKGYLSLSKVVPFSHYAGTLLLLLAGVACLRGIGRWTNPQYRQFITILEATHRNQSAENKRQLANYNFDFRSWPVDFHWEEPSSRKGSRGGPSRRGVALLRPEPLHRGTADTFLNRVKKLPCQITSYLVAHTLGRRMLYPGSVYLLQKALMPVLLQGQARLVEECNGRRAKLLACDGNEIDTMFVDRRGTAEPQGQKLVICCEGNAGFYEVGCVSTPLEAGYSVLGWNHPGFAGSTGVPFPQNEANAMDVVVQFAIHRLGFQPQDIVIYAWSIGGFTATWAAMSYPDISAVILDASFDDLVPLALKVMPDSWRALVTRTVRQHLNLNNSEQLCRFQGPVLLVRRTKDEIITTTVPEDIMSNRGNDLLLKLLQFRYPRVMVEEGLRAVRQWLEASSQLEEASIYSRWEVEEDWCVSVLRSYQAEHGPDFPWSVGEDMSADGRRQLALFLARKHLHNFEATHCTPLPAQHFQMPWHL

[5] = test system: thioglycollate-elicited mouse peritoneal macrophages; assay: cellular and secreted lyso-PS of thioglycollate-elicited peritoneal macrophages; format: cell-based; conditions: 4 h
Summary of the method: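 Thioglycollate-elicited peritoneal macrophages from wild-type, ABHD12−/− or ABHD16A−/− mice. 2 x 10^6 cells plated and adhered 2 h at 37 °C. Washed, then test compound (1 μM) or DMSO given for 4 h in serum-free, phenol red-free RPMI. LPS 5 μg/mL in PBS for 7 h. Media (4 mL) and cells extracted with CHCl3:MeOH. Lipids quantified by LC-MS MRM against internal standards, normalized to cell number.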

[6] = test system: additional off-targets (serine hydrolase activities); assay: ABPP-SILAC of serine hydrolase activities in COLO205 cells treated in situ; format: cell-based, human; conditions: 1 μM, 4 h, 37 °C
[7] = test system: PS lipase activity of human LCLs; assay: PS lipase activity of membrane proteomes of lymphoblast cell lines; format: biochemical; conditions: 1 µM, 30 min, 37 °C; all LCL samples
Summary of the method: as §1

COLO205 cells = assay: LC-MS-based lipid profiling of treated cells; format: cell-based, human; conditions: COLO205, 1 μM, 4 h
Summary of the method: (§2)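 Cells grown in RPMI 1640 with 10% FCS and penicillin-streptomycin. 3 x 10^6 cells washed, then exposed to test compound (1 μM) or DMSO for 4 h at 37 °C, 5% CO2, in serum-free, phenol red-free RPMI. Media and cells extracted with 2:1 CHCl3:MeOH plus internal standards. Lipids quantified by LC-MS MRM (ESI) as peak area versus unnatural internal standard, normalized to cell number.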

[8] = test system: human lymphoblast cell lines (LCLs); assay: targeted LC-MS analysis of lyso-PS in LCLs; format: cell-based; conditions: 1 μM, 4 h
Summary of the method: as §2

ABHD16A [9] = target: T1, ABHD16A; assay: competitive gel-based ABPP, K562 cells treated in situ; format: cell-based; conditions: in situ IC50 for ABHD16A, 4 h treatment, 37 °C
ABHD16A [10] = target: T1, ABHD16A; assay: gel-based ABPP of LCLs treated in situ; format: cell-based; conditions: 1 µM, 4 h in situ
ABHD16A [11] = target: T1, ABHD16A; assay: biochemical; format: binding
ABHD16A/BAT5 = conditions: read-out: IC50, competitive ABPP; uncharacterized 60 kDa membrane enzyme tentatively identified as ABHD16A/BAT5; cited from earlier work
ABHD12 = conditions: read-out: IC50, competitive ABPP; brain serine hydrolases; cited from earlier work
[12] = target: T3, ABHD16A (WT and S355A mutant) (Homo sapiens, UniProt O95870); assay: activity-dependent labeling of ABHD16A in transfected HEK293T cell lysates; format: binding; conditions: 0.2 µM, 30 min, 37 °C
T3 sequence (O95870 1-558): T1 sequence (O95870 1-558)

[13] = ABHD12−/− macrophages, pre-treatment 1 μM
[14] = ABHD16A−/− macrophages, basal or LPS stimulation, 1 µM
[15] = wild-type macrophages, pre-treatment 1 μM, LPS 5 μg/mL, 7 h

SMILES: CCCCCCCCCCCCCC1OC(=O)/C1=C\CCCCC(N)=O (centres unmarked) [KC01]
- light:heavy ratio for ABHD16A (ABPP-SILAC) (ABHD16A [1]): 0.02
- PS lipase activity of macrophage membrane proteomes [2]: blocked
- LPS-induced increases in cytokine secretion [3, 13]: blocked
- secreted proinflammatory cytokines (IL-6 and TNF-α) [3, 14]: no changes
- LPS-induced cytokine release [3, 15]: significantly blunted
- IC50 (ABHD16A [4]): 69 to 105 nM
- IC50 (mouse ABHD16A): 200 to 500 nM
- LPS-induced increases in lyso-PSs [5, 13]: blocked
- cellular or secreted lyso-PS and other measured lipids [5, 14]: no changes
- basal and LPS-induced increases in cellular and secreted lyso-PSs [5, 15]: reduced
- partial inhibition of a handful of additional off-targets (ABPP-SILAC) [6]: 50–80%
- PS lipase activity of LCL membrane proteomes [7]: inhibited
- cellular lyso-PSs versus DMSO-treated control cells (COLO205 cells): significant reductions
- other lipids (PSs, PCs, PEs, lyso-PCs, lyso-PEs, MAGs) (COLO205 cells): No changes
- secreted lyso-PSs (18:1 and 18:0) (COLO205 cells; serum-free media): decreased
- secreted lyso-PSs of the ABHD12-null LCL ([8]; PHARC subject-derived LCL): significantly lowered
- cellular lyso-PSs of LCLs ([8]; all LCLs): decreased cellular lyso-PSs
- IC50 (ABHD16A [9]): ~300 nM
- inhibition of ABHD16A in LCLs by gel-based ABPP (ABHD16A [10]): confirmed inhibition
- IC50 (ABHD16A [11]): 200 to 500 nM

SMILES: CCCCCCCCCCC[C@@H](C[C@@H]1OC(=O)[C@H]1CCCCCC)OC(=O)[C@H](CC(C)C)NC=O [THL, tetrahydrolipstatin]
- IC50 (ABHD16A/BAT5): ~100 nM
- IC50 (ABHD12): ~100 nM

SMILES: CCCCCCCCCCCCCC1OC(=O)/C1=C\CCCC(=O)NCCCCCNC(=O)c1ccc(-c2c3ccc(=[N+](C)C)cc-3oc3cc(N(C)C)ccc23)c(C(=O)[O-])c1 (centres unmarked) [WHP01]
- labeling of ABHD16A by fluorescent probe [12]: labeled WT-ABHD16A but not the catalytic serine S355A mutant

From article PMC4301979 (Nature chemical biology, 2015)
